Results reported in ChEMBL document CHEMBL3853334, “Brain penetrant liver X receptor (LXR) modulators based on a 2,4,5,6-tetrahydropyrrolo[3,4-c]pyrazole core” (Bioorg Med Chem Lett, 2016).
pIC50: −log10 of the molar value.

Tests used:
[1] = Half life in human liver microsomes; format: ADME
[2] = Half life in rat liver microsomes; format: ADME
Cytochrome P450 3A4 = Cytochrome P450 3A4 (Homo sapiens, UniProt P08684); assay: Inhibition of CYP3A4 (unknown origin)
Cytochrome P450 2C9 = Cytochrome P450 2C9 (Homo sapiens, UniProt P11712); assay: Inhibition of CYP2C9 (unknown origin)
Cytochrome P450 2C9, sequence (P11712 whole entry): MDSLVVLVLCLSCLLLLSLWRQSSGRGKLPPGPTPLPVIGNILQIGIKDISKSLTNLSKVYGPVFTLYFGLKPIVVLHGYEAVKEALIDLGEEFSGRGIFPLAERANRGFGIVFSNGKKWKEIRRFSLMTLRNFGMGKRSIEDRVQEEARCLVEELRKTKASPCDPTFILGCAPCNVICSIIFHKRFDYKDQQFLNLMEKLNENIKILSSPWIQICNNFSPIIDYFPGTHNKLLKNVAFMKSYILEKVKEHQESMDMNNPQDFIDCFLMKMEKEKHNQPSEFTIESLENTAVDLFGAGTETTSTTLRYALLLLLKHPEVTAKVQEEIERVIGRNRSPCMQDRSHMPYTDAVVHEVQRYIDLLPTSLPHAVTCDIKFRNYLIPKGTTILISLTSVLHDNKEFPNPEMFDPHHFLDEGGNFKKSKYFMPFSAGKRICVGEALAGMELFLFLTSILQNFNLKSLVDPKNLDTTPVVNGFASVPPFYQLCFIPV

Cytochrome P450 2D6 = Cytochrome P450 2D6 (Homo sapiens, UniProt P10635); assay: Inhibition of CYP2D6 (unknown origin)
Cytochrome P450 2D6, sequence (P10635 whole entry): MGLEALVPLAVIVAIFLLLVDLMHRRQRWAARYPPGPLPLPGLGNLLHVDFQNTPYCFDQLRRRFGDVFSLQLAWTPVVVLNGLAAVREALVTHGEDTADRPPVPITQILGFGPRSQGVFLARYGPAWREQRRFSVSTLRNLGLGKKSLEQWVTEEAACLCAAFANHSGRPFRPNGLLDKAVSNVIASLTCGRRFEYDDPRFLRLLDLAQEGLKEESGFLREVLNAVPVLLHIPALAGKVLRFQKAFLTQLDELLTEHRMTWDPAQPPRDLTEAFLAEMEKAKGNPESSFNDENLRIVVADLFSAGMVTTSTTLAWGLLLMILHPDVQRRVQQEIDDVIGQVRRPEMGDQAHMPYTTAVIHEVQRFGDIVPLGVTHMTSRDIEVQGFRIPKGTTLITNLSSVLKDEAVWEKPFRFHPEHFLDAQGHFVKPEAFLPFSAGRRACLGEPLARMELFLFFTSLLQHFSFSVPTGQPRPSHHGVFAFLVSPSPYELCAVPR

[3] = Half life in mouse liver microsomes; format: ADME
[4] = Plasma concentration in Sprague-Dawley rat at 5 mg/kg, po measured after 4 hrs; format: ADME, organism-based
Method in brief: (§1)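 Male Sprague–Dawley rats, single oral dose of 5 mg/kg. Plasma and brain drug levels, plus brain ABCA1 mRNA, were measured 4 h after dosing.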

[5] = Drug uptake in Sprague-Dawley rat brain at 5 mg/kg, po measured after 4 hrs; format: ADME, organism-based; conditions: read-out: Drug uptake; method in brief: as §1
[6] = Plasma concentration in wild type C57BL mouse at 3 mg/kg, po measured after 4 hrs; format: ADME, organism-based
Method in brief: (§2)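 Wild-type C57BL mice, single oral dose of 1 or 3 mg/kg. Plasma and brain drug levels were measured 4 h post-dose, and brain ABCA1 mRNA induction was compared with vehicle control.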

[7] = Drug uptake in wild type C57BL mouse brain at 3 mg/kg, po measured after 4 hrs; format: ADME, organism-based; conditions: read-out: Drug uptake; method in brief: as §2
[8] = Drug uptake in Sprague-Dawley rat brain at 3 mg/kg qd administered via oral gavage for 5 days measured 4 hrs post last dose; format: ADME, organism-based; conditions: read-out: Drug uptake
Method in brief: (§3)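 Sprague–Dawley rats, oral dosing once daily for 5 days at 1, 3 or 10 mg/kg/day, with a reference LXR agonist at 30 mg/kg in the same study. Drug levels were measured in plasma and brain. Brain ABCA1 mRNA was also measured, along with Aβ1–40 and Aβ1–42 in cerebrum and CSF.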

[9] = Drug uptake in Sprague-Dawley rat brain at 10 mg/kg qd administered via oral gavage for 5 days measured 4 hrs post last dose; format: ADME, organism-based; conditions: read-out: Drug uptake; method in brief: as §3
[10] = Drug uptake in Sprague-Dawley rat brain at 1 mg/kg qd administered via oral gavage for 5 days measured 4 hrs post last dose; format: ADME, organism-based; conditions: read-out: Drug uptake; method in brief: as §3
[11] = Plasma concentration in Sprague-Dawley rat at 1 mg/kg qd administered via oral gavage for 5 days measured 4 hrs post last dose; format: ADME, organism-based; method in brief: as §3
[12] = Plasma concentration in Sprague-Dawley rat at 3 mg/kg qd administered via oral gavage for 5 days measured 4 hrs post last dose; format: ADME, organism-based; method in brief: as §3
[13] = Plasma concentration in Sprague-Dawley rat at 10 mg/kg qd administered via oral gavage for 5 days measured 4 hrs post last dose; format: ADME, organism-based; method in brief: as §3
[14] = Plasma concentration in wild type C57BL mouse at 1 mg/kg, po measured after 4 hrs; format: ADME, organism-based; method in brief: as §2
[15] = Drug uptake in wild type C57BL mouse brain at 1 mg/kg, po measured after 4 hrs; format: ADME, organism-based; conditions: read-out: Drug uptake; method in brief: as §2
[16] = Plasma concentration in wild type C57BL mouse at 30 mg/kg, po measured after 4 hrs; format: ADME, organism-based
Rattus norvegicus = assay: Induction of ABCA1 mRNA expression in Sprague-Dawley rat brain at 30 mg/kg qd administered via oral gavage for 5 days measured 4 hrs post last dose relative to control; format: functional
[17] = Plasma concentration in Sprague-Dawley rat at 30 mg/kg qd administered via oral gavage for 5 days measured 4 hrs post last dose; format: ADME, organism-based; method in brief: as §3
[18] = Drug uptake in Sprague-Dawley rat brain at 30 mg/kg qd administered via oral gavage for 5 days measured 4 hrs post last dose; format: ADME, organism-based; conditions: read-out: Drug uptake; method in brief: as §3
[19] = Drug uptake in wild type C57BL mouse brain at 30 mg/kg, po measured after 4 hrs; format: ADME, organism-based; conditions: read-out: Drug uptake

Cytochrome P450 3A4, sequence (P08684 whole entry): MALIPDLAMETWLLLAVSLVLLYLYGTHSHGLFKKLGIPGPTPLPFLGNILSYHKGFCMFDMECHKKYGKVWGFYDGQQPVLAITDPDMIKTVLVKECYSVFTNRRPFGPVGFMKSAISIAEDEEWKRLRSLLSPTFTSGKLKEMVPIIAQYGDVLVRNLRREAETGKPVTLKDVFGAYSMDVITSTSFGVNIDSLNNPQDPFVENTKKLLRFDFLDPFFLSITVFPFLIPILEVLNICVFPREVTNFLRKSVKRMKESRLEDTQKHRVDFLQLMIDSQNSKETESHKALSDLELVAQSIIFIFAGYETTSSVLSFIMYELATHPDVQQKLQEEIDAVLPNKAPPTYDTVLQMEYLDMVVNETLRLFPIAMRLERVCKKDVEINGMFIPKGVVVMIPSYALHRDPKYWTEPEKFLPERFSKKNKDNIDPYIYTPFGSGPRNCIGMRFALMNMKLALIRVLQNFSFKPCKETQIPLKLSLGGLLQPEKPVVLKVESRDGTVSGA

Compound | half-life [1] [h] | half-life [2] [h] | pIC50 (Cytochrome P450 3A4) | pIC50 (Cytochrome P450 2C9) | pIC50 (Cytochrome P450 2D6) | half-life [3] [h] | other results
CC(C)[C@@H]1CN(c2ccc(CO)c(S(C)(=O)=O)c2)CCN1c1ncc(CO)c(C(F)(F)F)n1 | 0.717 | 1.15 |  |  |  |  | 
COc1cc(N2Cc3cn(-c4cccc(S(C)(=O)=O)c4)nc3[C@H]2C(C)C)ccn1 | > 1 | > 1 | < 4.52 | 5.25 | < 4.52 | > 1 | 
COc1cc(N2Cc3cn(-c4cccc(S(C)(=O)=O)c4)nc3[C@H]2C(C)C)nc(C)n1 | > 1 |  | 4.89 | 5.18 | 5.27 |  | 
COc1cc(N2Cc3cn(-c4cccc(S(C)(=O)=O)c4)nc3[C@H]2C(C)(C)C)ccn1 | > 1 | > 1 | < 4.52 | 5.08 | 5.11 | 1.1 | concentration at 4 h [8]: 1560 nM; concentration at 4 h [9]: 5040 nM; concentration at 4 h [10]: 641 nM; concentration at 4 h [11]: 187 nM; concentration at 4 h [12]: 463 nM; concentration at 4 h [4]: 1220 nM; concentration at 4 h [13]: 1570 nM; concentration at 4 h [5]: 2280 nM; concentration at 4 h [6]: 1080 nM; concentration at 4 h [7]: 1020 nM
COc1nc(C)cc(N2Cc3cn(-c4cccc(S(C)(=O)=O)c4)nc3[C@H]2C(C)C)n1 | > 1 | > 1 |  | 5.24 | 4.62 | > 1 | concentration at 4 h [14]: 2 nM
CC(C)[C@@H]1c2nn(-c3cccc(S(C)(=O)=O)c3)cc2CN1c1nccc(C(F)(F)F)n1 | > 1 | > 1 | < 4.52 | 5.68 | 4.59 | > 1 | 
CC(C)[C@@H]1c2nn(-c3cccc(S(C)(=O)=O)c3)cc2CN1c1cc(C(F)(F)F)ncn1 | > 1 | > 1 | < 4.52 | 5.28 | < 4.52 | 0.833 | 
COc1cc(N2Cc3cn(-c4cccc(S(C)(=O)=O)c4)nc3[C@H]2C(C)C)cc(C)n1 |  |  | < 4.52 | 5.42 | 4.59 | > 0.367 | 
Cc1nc(N2Cc3cn(-c4cccc(S(C)(=O)=O)c4)nc3[C@H]2C(C)C)cc(C(F)(F)F)n1 | > 1 | > 1 | 4.68 | 5.30 | 4.80 | > 1 | concentration at 4 h [15]: 212 nM; concentration at 4 h [14]: 143 nM; concentration at 4 h [4]: 423 nM; concentration at 4 h [5]: 825 nM
O=S(=O)(c1ccccc1)N(CC(F)(F)F)c1ccc(C(O)(C(F)(F)F)C(F)(F)F)cc1 [T091317] |  |  |  |  |  |  | concentration at 4 h [16]: 3770 nM; fold change (FC) (Rattus norvegicus): 5; concentration at 4 h [17]: 2800 nM; concentration at 4 h [18]: 5360 nM; concentration at 4 h [19]: 8050 nM

Continued by rising pIC50 (Cytochrome P450 2C9), values first:

half-life [1] [h] | half-life [2] [h] | pIC50 (Cytochrome P450 3A4) | pIC50 (Cytochrome P450 2C9) | pIC50 (Cytochrome P450 2D6) | half-life [3] [h] | Compound | other results
> 1 | > 1 | 4.89 | 5.73 | 4.68 | > 1 | CC(C)[C@@H]1c2nn(-c3cccc(S(C)(=O)=O)c3)cc2CN1c1ccnc(C(F)(F)F)n1 | concentration at 4 h [4]: 1740 nM; concentration at 4 h [5]: 2060 nM; concentration at 4 h [6]: 2890 nM; concentration at 4 h [7]: 3150 nM
> 1 | > 1 | 5.60 | 5.84 | 4.57 |  | COc1ncnc(N2Cc3cn(-c4cccc(S(C)(=O)=O)c4)nc3[C@H]2C(C)C)c1F | 
> 1 | > 1 | 4.81 | 6.07 | 4.90 |  | COc1ncc(F)c(N2Cc3cn(-c4cccc(S(C)(=O)=O)c4)nc3[C@H]2C(C)C)n1 | concentration at 4 h [14]: 50 nM
> 1 | > 1 | 5.11 | 6.31 | 5.11 |  | CC(C)[C@@H]1c2nn(-c3ccc(CO)c(S(C)(=O)=O)c3)cc2CN1c1ncc(CO)c(C(F)(F)F)n1 | 
> 1 | 3.12 | 5.52 | 6.43 |  |  | CC(C)[C@@H]1c2nn(-c3cccc(S(C)(=O)=O)c3)cc2CN1c1ncc(CO)c(C(F)(F)F)n1 | 
